Data set [1] relates to BT-474. In words: Synergistic antiproliferative activity against docetaxel pretreated human BT-474 cells assessed as combination index at ED75 measured after 72 hrs by celltiter-glo assay. The data set is classed as functional. (In general: ATP-based viability assays read luminescence as a measure of living cells.)
The nature of data set [2]: Toxicity in human HCC70 cells xenografted CB17/icr SCID mouse at 120 mg/kg, po administered 3 times per week for 3 weeks starting 2 hrs post-lapatinib treatment and measured during compound dosing. To be noted: in vivo, 504 h. The data set is classed as organism-based. The method, boiled down:
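HCC70 cells in 50% Matrigel/PBS injected s.c. into flank of female C.B-17/ICR-scid mice; dosing began after 3 wk, groups randomized at mean tumour 0.2 cm³ (n = 5). Lapatinib 100 mg/kg p.o. in distilled water, 5 d/wk for 3 wk; MK-2206 in 30% Captisol p.o. 3×/wk for 3 wk, given 2 h after lapatinib. Body weight and physical signs monitored throughout.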
A general note: A xenograft is tissue or cells of one species grown in another, often human tumour cells in immunodeficient mice.

The target in data set [3] is RAC-alpha serine/threonine-protein kinase (Homo sapiens) (UniProt P31749). The experiment in a line: Inhibition of AKT in human HCC827 cells assessed as reduction in S6 phosphorylation at S240/S244 residues at 5 umol/L measured after 5 hrs in presence of erlotinib by Western blot analysis. As to conditions: dose 5.0 µmol/L. The data set is classed as cell-based. On the technique in general: In western blotting, separated proteins are transferred to a membrane and probed.
RAC-alpha serine/threonine-protein kinase (Homo sapiens), sequence (P31749 whole entry): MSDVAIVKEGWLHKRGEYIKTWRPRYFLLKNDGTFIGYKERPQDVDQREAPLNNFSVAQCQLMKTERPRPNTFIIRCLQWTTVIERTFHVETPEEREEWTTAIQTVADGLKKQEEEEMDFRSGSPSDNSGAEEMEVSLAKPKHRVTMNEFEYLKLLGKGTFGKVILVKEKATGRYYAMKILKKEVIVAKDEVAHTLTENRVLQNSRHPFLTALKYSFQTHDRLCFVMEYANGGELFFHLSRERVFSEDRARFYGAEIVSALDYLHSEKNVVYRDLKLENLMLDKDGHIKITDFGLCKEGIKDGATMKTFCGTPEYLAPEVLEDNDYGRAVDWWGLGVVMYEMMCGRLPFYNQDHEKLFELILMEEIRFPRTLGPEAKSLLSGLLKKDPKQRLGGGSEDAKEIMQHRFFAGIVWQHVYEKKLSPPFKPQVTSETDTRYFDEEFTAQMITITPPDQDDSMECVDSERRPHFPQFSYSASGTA

Data set [4] relates to BT-474. The experiment in a line: Synergistic antiproliferative activity against human BT-474 cells assessed as combination index at ED90 preincubated for 24 hrs followed by compound washout and subsequent docetaxel addition and measured after 72 hrs by celltiter-glo assay. The data set is classed as functional. The method, boiled down:
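Sequential schedule. Cells were seeded at 2 to 3 × 10³ per well in RPMI 1640 with 10% FBS and dosed 24 h after plating. They were exposed to the Akt inhibitor for 24 h, washed free of it, then given docetaxel for a further 72 h. Fixed concentration ratios spanned each agent's IC₅₀. ATP was read by CellTiter-Glo, and Chou–Talalay CI was calculated at ED50, ED75 and ED90.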

Data set [5] concerns HCC1954. In words: Synergistic antiproliferative activity against human HCC1954 cells assessed as combination index at ED75 measured after 96 hrs in presence of lapatinib by celltiter-glo assay. The data set is classed as functional.
Data set [6] has as its system NCI-H460. The experiment in a line: Synergistic antiproliferative activity against human NCI-H460 cells assessed as combination index at ED90 measured after 72 hrs in presence of camptothecin by celltiter-glo assay. The data set is classed as functional.
Data set [7] has as its system MDA-MB-468. The experiment in a line: Synergistic antiproliferative activity against human MDA-MB-468 cells assessed as combination index at ED90 measured after 72 hrs in presence of docetaxel by celltiter-glo assay. The data set is classed as functional.
Data set [8] relates to MDA-MB-468. The experiment in a line: Synergistic antiproliferative activity against human MDA-MB-468 cells assessed as combination index at ED50 measured after 96 hrs in presence of lapatinib by celltiter-glo assay. The data set is classed as functional.
Data set [9] has as its system NCI-H460. In words: Synergistic antiproliferative activity against human NCI-H460 cells assessed as combination index at ED75 measured after 72 hrs in presence of 5-FU by celltiter-glo assay. The data set is classed as functional.
In data set [10] the test system is HCC70. The experiment in a line: Synergistic antiproliferative activity against lapatinib pretreated human HCC70 cells assessed as combination index at ED50 measured after 72 hrs by celltiter-glo assay. The data set is classed as functional.
Data set [11] has as its system A2780. The experiment in a line: Induction of apoptosis in human A2780 cells assessed as increase in caspase-3/7 activity at 0.0625 to 1 uM incubated for 24 hrs prior to addition of carboplatin and measured after 24 hrs by caspase-glo 3/7 assay. The data set is classed as functional, cell-based. To be noted: dose 0.0625-1 µM.
In data set [12] the test system is A2780. In words: Synergistic antiproliferative activity against human A2780 cells assessed as combination index at ED50 measured after 72 hrs in presence of camptothecin by celltiter-glo assay. The data set is classed as functional. The method, boiled down: (§1)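 Cells were seeded at 2–3 × 10³ per well in RPMI 1640 with 10% FBS. At 24 h, MK-2206 and the partner drug were added simultaneously at constant concentration ratios spanning each agent's IC₅₀, for 72 h. Growth was read as cellular ATP by CellTiter-Glo. CI was taken from median-effect plots of each agent alone and in combination (Chou–Talalay), at ED₅₀, ED₇₅ and ED₉₀.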

In data set [13] the test system is SK-BR-3. The experiment in a line: Synergistic antiproliferative activity against human SK-BR-3 cells assessed as combination index at ED50 treated 24 hrs prior to lapatinib and measured after 72 hrs by celltiter-glo assay. The data set is classed as functional. To be noted: time 96 hrs.
Data set [14] has as its system A2780. The experiment in a line: Synergistic antiproliferative activity against human A2780 cells assessed as combination index at ED90 measured after 72 hrs in presence of camptothecin by celltiter-glo assay. The data set is classed as functional. Put shortly:
as §1

Data set [15] concerns NCI-H292. In words: Antitumor activity against human NCI-H292 cells xenografted in CD-1 mouse assessed as tumor growth suppression at 360 mg/kg, po administered once a week for 2 weeks and measured twice a week during compound dosing by caliper method. The data set is classed as functional, organism-based. The method, boiled down:
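Female CD1-nude mice carried s.c. NCI-H292 cells in Matrigel/PBS and were randomized at 0.2 cm³, n = 5. […] MK-2206 (30% Captisol) was given 2 h later at 120 mg/kg po on days 0, 2, 4, 7, 9, 11, or at 360 mg/kg on days 0 and 7. Control received vehicle. Caliper volume twice weekly.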

Data set [16] concerns MDA-MB-231. The experiment in a line: Synergistic antiproliferative activity against human MDA-MB-231 cells assessed as combination index at ED90 measured after 72 hrs in presence of docetaxel by celltiter-glo assay. The data set is classed as functional. The method, boiled down: (§2)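 Cells grown in RPMI 1640 with 10% heat-inactivated FBS at 37°C, 5% CO₂. Seeded at 2 to 3 × 10³ per well; drugs added 24 h later. […] Viability read as cellular ATP by CellTiter-Glo. CI calculated by Chou–Talalay from median-effect plots at ED50, ED75 and ED90.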

Data set [17] concerns BT-20. In words: Synergistic antiproliferative activity against human BT-20 cells assessed as combination index at ED75 measured after 72 hrs in presence of docetaxel by celltiter-glo assay. The data set is classed as functional. Put shortly:
as §2

Data set [18] deals with A2780. In words: Cell cycle arrest in human A2780 cells assessed as increase in accumulation of cells at sub-G1 phase measured after 72 hrs in presence of 5-FU by propidium iodide staining based flow cytometry. The data set is classed as functional.
For data set [19], the system named is NCI-H23. In words: Antiproliferative activity against human NCI-H23 cells assessed as reduction in cell proliferation measured after 72 hrs by celltiter-glo assay. The data set is classed as functional, cell-based. To be noted: NCI-H23, 72 h. Put shortly:
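Cells in RPMI 1640 with 10% heat-inactivated FBS at 37°C and 5% CO₂ were seeded at 2 to 3 × 10³ per well. […] Growth was read as cellular ATP by CellTiter-Glo.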

The test system of data set [20] is NCI-N87. In words: Synergistic antiproliferative activity against human NCI-N87 cells assessed as combination index at ED50 measured after 96 hrs in presence of lapatinib by celltiter-glo assay. The data set is classed as functional.
Data set [21] relates to SK-BR-3. The experiment in a line: Synergistic antiproliferative activity against human SK-BR-3 cells assessed as combination index at ED75 measured after 96 hrs in presence of lapatinib by celltiter-glo assay. The data set is classed as functional.
In data set [22] the test system is UMC-11. In words: Induction of apoptosis in human UMC-11 cells assessed as fold induction of capsase-3/7 activity measured after 24 to 48 hrs in presence of carboplatin by caspase-glo 3/7 assay. The data set is classed as functional. As to conditions: time 24-48 hrs.

The values below come from ChEMBL document CHEMBL5705892, “MK-2206, an allosteric Akt inhibitor, enhances antitumor efficacy by standard chemotherapeutic agents or molecular targeted drugs in vitro and in vivo” (Mol Cancer Ther, 2010).

Calls of active or inactive are those of the source. The rule behind the calls is not given here.

Regarding `Cl.NC1(c2ccc(-c3nc4ccn5c(=O)[nH]nc5c4cc3-c3ccccc3)cc2)CCC1`, the CI75 worked out at 0.5 in data set [1]; 0.18 in [5]; 0.45 in [9]; 0.7 in data set [17]; 0.18 in data set [21]. Besides, the Activity entry is “Non-Toxic” in [2] and “Dose-Dependent Effect” in [18]. Also, the inhibition result in data set [3] was “Active”. The CI90 in data set [4] is reported as 1.6; in [6], 0.63; in data set [7] it was 0.9; in [14] it was 0.29; in data set [16], 0.7. The CI50 in [8] is given as 0.18; in [10] it was 0.18; in data set [12], 0.56; in data set [13], 0.18; in data set [20], 0.18. Besides, the outcome in data set [11] was inactive. The outcome in data set [15] was Active. Besides, the IC50 in data set [19] was found to be 14.1 µM. In addition, the “fold change (FC)” value in data set [22] was determined as 1.1.

For orientation: IC50 means the concentration needed to halve the response being measured.
